# Measurements pooled from the literature.
# Target: Inhibitor of nuclear factor kappa-B kinase subunit beta (IKBKB, Homo sapiens, UniProt O14920)
# Residues used in one study (O14920 1-756): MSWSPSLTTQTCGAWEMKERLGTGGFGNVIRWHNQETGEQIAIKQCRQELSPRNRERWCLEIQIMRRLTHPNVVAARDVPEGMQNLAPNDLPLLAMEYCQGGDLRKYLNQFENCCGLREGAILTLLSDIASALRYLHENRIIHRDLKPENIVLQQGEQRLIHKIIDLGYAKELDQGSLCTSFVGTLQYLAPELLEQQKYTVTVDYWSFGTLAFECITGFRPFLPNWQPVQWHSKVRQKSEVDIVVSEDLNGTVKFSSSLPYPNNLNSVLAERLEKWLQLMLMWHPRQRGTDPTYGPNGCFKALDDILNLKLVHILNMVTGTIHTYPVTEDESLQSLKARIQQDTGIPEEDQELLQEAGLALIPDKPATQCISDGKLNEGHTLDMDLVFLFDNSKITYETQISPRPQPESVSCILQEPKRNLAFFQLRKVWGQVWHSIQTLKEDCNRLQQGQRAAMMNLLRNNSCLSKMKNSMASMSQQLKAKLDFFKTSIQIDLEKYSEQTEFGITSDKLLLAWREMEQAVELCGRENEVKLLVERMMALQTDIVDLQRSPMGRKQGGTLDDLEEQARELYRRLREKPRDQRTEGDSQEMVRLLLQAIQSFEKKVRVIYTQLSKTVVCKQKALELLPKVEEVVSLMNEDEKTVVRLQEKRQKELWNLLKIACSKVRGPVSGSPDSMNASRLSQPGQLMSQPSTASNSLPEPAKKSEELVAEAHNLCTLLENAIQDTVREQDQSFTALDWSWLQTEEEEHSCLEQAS
Structure (SMILES),assay,setting,quantity,value
C#Cc1cnc(Nc2ccnc(CO)c2)nc1Nc1ccccc1S(C)(=O)=NC#N (centres unmarked),cell-free assay,1 µM,remaining signal,97%
N#Cc1ccc(NC(=O)Nc2ccccc2)cc1,"cell-free assay, competition with immobilised ligand",25 µM,remaining binding,100%
CN1CCN(C(=O)c2ccc(NC(=O)Nc3ccc(N(C)c4ccnc(Nc5ccc(CS(C)(=O)=O)cc5)n4)cc3)cc2)CC1,"binding, competition with immobilised ligand",1 µM,remaining binding,70%
C=CC(=O)N1CCC[C@@H](n2nc(-c3ccc(Oc4ccccc4)cc3)c3c(N)ncnc32)C1,"enzyme activity, inhibitor",1 µM,inhibition,30%
COc1ccc2oc(-c3ccc4nc(N)oc4c3)c/c(=N\c3ccccc3NC(=O)CCN)c2c1,binding,1 µM,remaining binding,102%
CCCCC(=O)Nc1ccc(-c2ccc3ncn(CCC)c(=O)c3c2)cn1,"binding, competition with immobilised ligand",0.5 µM,remaining binding,100%
Cc1ccc(NC(=O)c2ccnc(C(F)(F)F)c2)cc1-c1cc(OCCO)nc(N2CCOCC2)c1,"binding, competition with immobilised ligand",1 µM,remaining binding,97%
CO[C@@H]1[C@H](N(C)C(=O)c2ccccc2)C[C@H]2O[C@]1(C)n1c3ccccc3c3c4c(c5c6ccccc6n2c5c31)C(=O)NC4,"enzyme activity, inhibitor",1 µM,inhibition,13%
